Bioassay records deposited in PubChem BioAssay by several laboratories.
NR2E3 ag-1 – agonists of human NR2E3 nuclear receptor; Q9Y5X4; CHO-S Gal4-NCOR/VP16-NR2E3 two-hybrid, luciferase; inhibition of corepressor binding, % at 3.98 µM; actives 0.35% (n = 360,000);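 active means inhibition above the mean of all tested compounds plus 3 SD, cut at about 70% in these data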;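 further: 0% = DMSO with NR2E3 transfected cells and 100% = cells lacking NR2E3 construct; higher means lower luciferase signal from less NR2E3 corepressor binding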
NR2E3 ag-2 – NR2E3 (human) agonism; Q9Y5X4; GST-NR2E3/biotin-RetCOR TR-FRET, 1536-well; AID 2300; inhibition of corepressor binding, % at 4.78 µM; actives 0.12% (n = 320,000);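 active means percent inhibition above the cutoff of mean plus 3 SD of all tested compounds, set per screening campaign, cut at about 20% in these data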;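 further: 0% = DMSO wells and 100% = biotin wells as full block of FRET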
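Material: NR2E3–RetCOR corepressor complex / Amount: 1.35 nM GST-NR2E3 / Medium: Tris pH 7.5 / Compound: single nominal compound dose of 4.8 µM / Incubation: 5 h at 4 °C / Technique: TR-FRET, Eu(K)-anti-GST donor, streptavidin-D2 acceptor, ex 340, em 617/671 nm / Read-out basis: percent loss of FRET ratio relative to control wells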
Rev-erbA mod – modulates human Rev-erb alpha binding to DNA | AID 1259318 | P20393 | Rev-erbα–FITC-DNA binding, fluorescence polarization, 90 min | actives 0.79% (n = 370,000) | activity, % at 10 µM;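 active means activity above about 14%, limit read from the data; passing the limit was not always enough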;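 further: 0% = DMSO wells with 35 nM protein and 100% = DMSO wells with 750 nM protein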
Target sequence (P20393 whole entry, looked up): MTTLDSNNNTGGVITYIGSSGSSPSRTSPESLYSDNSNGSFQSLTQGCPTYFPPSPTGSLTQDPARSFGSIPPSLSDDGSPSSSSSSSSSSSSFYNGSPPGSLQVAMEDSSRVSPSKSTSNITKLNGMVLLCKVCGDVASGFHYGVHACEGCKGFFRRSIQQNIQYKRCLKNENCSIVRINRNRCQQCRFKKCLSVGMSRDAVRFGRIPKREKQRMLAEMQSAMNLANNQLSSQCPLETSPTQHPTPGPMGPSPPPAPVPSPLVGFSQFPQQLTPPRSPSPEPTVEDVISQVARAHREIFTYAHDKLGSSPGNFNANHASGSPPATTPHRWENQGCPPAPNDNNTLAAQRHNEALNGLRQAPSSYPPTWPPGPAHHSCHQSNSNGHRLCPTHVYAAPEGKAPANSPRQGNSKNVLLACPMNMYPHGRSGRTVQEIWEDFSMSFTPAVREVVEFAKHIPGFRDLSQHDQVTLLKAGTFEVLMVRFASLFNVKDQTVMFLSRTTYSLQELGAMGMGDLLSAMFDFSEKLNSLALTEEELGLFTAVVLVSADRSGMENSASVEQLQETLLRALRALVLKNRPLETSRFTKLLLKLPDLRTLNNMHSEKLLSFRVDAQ
Neddyl block – cullin neddylation inhibition; TR-FRET cullin neddylation, biochemical; calls only at 25 µM; actives 0.58% (n = 360,000); in the data active means inhibition above about 36%
PG9 Ab binder – PG9 antibody binding by small molecule; actives 0.43% (n = 360,000); inhibition, % at 6.7 µM; TR-FRET gp120-PG9 antibody binding; in the data active means inhibition above about 8.5%
PG9 bind confirm – PG9 antibody binding, confirmed. shares compounds with PG9 Ab binder. TR-FRET PG9 antibody binding, biochemical. inhibition, % at 6.7 µM. actives 90% (n = 1,500). AID 651571; in the data active means inhibition above about 9%
PGV04 Ab binding – counter-screen for PG9 binders: binding control antibody PGV04; shares compounds with PG9 Ab binder; TR-FRET PGV04 antibody-gp120 binding, biochemical; inhibition, % at 6.7 µM; actives 95% (n = 1,500); AID 651604; in the data active means inhibition above about 9.5%
PG9 bind DR – small molecules binding HIV-1 gp120 antibody PG9; shares compounds with PG9 Ab binder; TR-FRET PG9 antibody-gp120 binding inhibition; IC50, µM; 95 tested, under 10 active; AID 651848; in the data active means IC50 below about 10 µM
PGV04 DR counter – binds control antibody PGV04 in PG9 counter-screen; IC50, µM; shares compounds with PG9 Ab binder; actives 20% (n = 95); TR-FRET binding to control antibody PGV04
PG126 DR counter – PG126 binding, dose response counter-screen. shares compounds with PG9 Ab binder. TR-FRET binding to antibody PG126, counterscreen. IC50, µM. actives 20% (n = 95). AID 651939
The depositor's hits bear a star; i = inactive; . = no result shown. Only some compounds are listed: those with a hit (about 2% of all), similar ones and a draw of the others. Unless noted, no stated cut-off is given here; in the data, active means IC50 below about 9 µM; inactive means the rest.

SMILES	NR2E3 ag-1	NR2E3 ag-2	Rev-erbA mod	Neddyl block	PG9 Ab binder	PG9 bind confirm	PGV04 Ab binding	others
CCOC(=O)c1sc(=NC(=O)c2ccccc2Br)n(C)c1C	-159	3	8	i	15*	22*	44*
CCc1nnc(NC(=O)CSc2nc(C)cc(C)c2C#N)s1	-82	-3	5	i	0	.	.
O=C1CC(c2ccc(F)cc2)Cc2nc(NCc3ccco3)ncc21 (centres undefined)	-6	3	6	i	9.4*	18*	23*
CCN1C(=O)C2(C(C(=O)c3cc4ccccc4o3)=C(O)C(=O)N2CCCN2CCOCC2)c2ccccc21 (centres undefined)	-38	10	-4	i	36*	45*	55*
CCCCn1c(-c2cccc3ccccc23)nc2cc3[nH]c(=O)c(C(C)C)nc3cc21	-33	1	3	.	2	.	.
O=c1oc2cc(O)ccc2c2ccccc12	-8	13	-5	i	22*	29*	38*
COC(=O)Nc1c(-c2ccccc2)nc2ccccn12	5	1	-1	.	0	.	.
COCCNc1nc(NCc2ccc(C(C)C)cc2)c2sccc2n1	46	.	-1	i	0	.	.
CC(=O)Nc1ccc(C(=O)Nc2nnc(CCc3ccccc3)s2)cc1	-3	1	13	i	25*	15*	24*
CCOC(=O)c1cc2c(nc1NC(=S)Nc1ccccc1)CC(C)(C)OC2	6	4	-2	i	-5	.	.
Cc1ccc(SCCC(=O)Nc2ccc(OCc3ccccc3)cc2)cc1	-30	4	3	i	9.2*	15*	19*
COCCCn1c(=O)/c(=C\c2ccc(OC(F)F)c(OC)c2)s/c1=C(/C#N)C(N)=O	0	7	2	i	14*	36*	39*
C/C(=N\NC(=O)c1ccccc1F)c1cccc(NC(=O)c2ccccc2)c1	-135	-4	10	i	-2	.	.
O=S(=O)(c1ccc(Cl)cc1)N1CCN(c2ncccn2)CC1	12	4	5	i	16*	26*	32*
COc1ccccc1-c1cc2nc(NCCc3ccc(S(N)(=O)=O)cc3)ccn2n1	5	.	-2	.	-3	.	.
CN(c1ccc(C(=O)COC(=O)C2CC2)cc1)S(C)(=O)=O	-37	.	4	i	14*	18*	20*
Cc1ccnc(N2CCCC(C(=O)Nc3ccc(C)c(C)c3)C2)n1 (centres undefined)	-46	5	0	i	39*	31*	42*
CC1CCN(C(=O)Cn2cnc3c(cnn3C(C)(C)C)c2=O)CC1	-88	-3	-1	i	11*	8	10*
COC(=O)[C@]1(CNC(=O)Nc2ccc(C)c(Cl)c2)CC(=O)N(C)[C@@H]1c1ccccc1	.	.	2	.	.	.	.
Cc1cc(C)c2nc(-c3ccccn3)cc(C(=O)NCCc3ccc(S(N)(=O)=O)cc3)c2c1	-13	-6	8	.	30*	23*	40*
CC(=O)c1sc(C(C)(C)C)cc1NC(=O)CCC(=O)O	-1	6	1	i	10*	19*	23*
N#Cc1cn(-c2ccccc2)nc1-c1ccc2c(c1)OCCO2	-47	0	21	i	24*	20*	28*
Cc1nc(=O)c(-c2ccccc2)c(C)n1-c1cccc(/C=C/C(=O)O)c1	5	-5	6	i	1	.	.
CCNC(=O)CN1c2cccc3cccc(c23)S1(=O)=O	-9	4	1	i	1	.	.
COC(=O)c1ccsc1NC(=O)c1ccc2c(c1)OCCO2	-8	2	8	i	0	.	.
SMILES	NR2E3 ag-1	NR2E3 ag-2	Rev-erbA mod	Neddyl block	PG9 Ab binder	PG9 bind confirm	PGV04 Ab binding	others
COc1ccc(C(=O)Nc2ccc(Oc3ncnc4sc(-c5ccccc5)cc34)cc2)cc1OC	-19	-6	20	i	-1	.	.
CC(=O)c1ccc(NC(=O)CSc2ccc(-c3ccc4c(c3)OCO4)nn2)cc1	-8	-30	14	i	10*	15*	29*
O=C1C2CCCCC2C(=O)N1c1ccc(S(=O)(=O)Nc2ncccn2)cc1 (centres undefined)	-17	1	0	i	-1	.	.
CCCn1nc(NC(=O)CC(C)C)c2cc3cccc(C)c3nc21	15	2	20	i	3	.	.
CC(=O)c1cccc(NC(=O)CSc2nnc(-c3ccc(S(=O)(=O)N4CCCC4)cc3)o2)c1	-7	1	8	i	31*	37*	46*
CC(=O)c1cccc(NC(=O)c2cccc(N3C(=O)c4ccccc4C3=O)c2)c1	-9	4	-10	i	22*	25*	22*	PG9 bind DR=i;PGV04 DR counter=i;PG126 DR counter=i
Cc1ccc(S(=O)(=O)Nc2ccccc2-c2ccccc2NS(=O)(=O)c2ccc(C)cc2)cc1	45	1	-5	i	0	.	.
Cc1ccc(C(=O)Nc2nnc(COc3ccccc3)s2)cc1	-30	14	6	i	25*	34*	39*
Cc1cc(C)cc(-c2nnc(SCC(=O)Nc3cc(C)on3)o2)c1	16	.	3	i	14*	22*	34*
C[C@@H]1CN([C@H](C)CO)C(=O)CCCn2nncc2CO[C@H]1CN(C)Cc1ccc2c(c1)OCCO2	-14	.	-5	i	1	.	.
CC(C)(C)C(=O)N1CCN(c2ncnc3scc(-c4ccccc4)c23)CC1	-31	0	2	i	0	.	.
NS(=O)(=O)c1ccc(NC(=O)COC(=O)c2cn(-c3ccccc3)nc2-c2ccc(F)cc2)cc1	11	5	4	i	9.0*	16*	24*
